Assay results from ChEMBL document CHEMBL4270565, “Design, synthesis and antimicrobial evaluation of propylene-tethered ciprofloxacin-isatin hybrids” (Eur J Med Chem, 2018).
In brackets after ≈: the same amount, converted by molar mass.

Experiments:
Assay type in all cases: functional
[1] = tested on: Mycobacterium tuberculosis; test: Antimycobacterial activity against isoniazid/rifampicin/ethambutol-resistant Mycobacterium tuberculosis after 7 days; conditions: 168 h
Summary of the method: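 Rapid direct susceptibility test in 48-well plates. Two-fold dilutions of compound from DMSO stocks were mixed with an equal volume of bacterial suspension. Medium-only wells served as growth controls and water-only wells as no-growth controls. Plates were sealed and held at 37 C in a humid box, and controls were checked at 3 days. MIC (90% growth inhibition) was read visually by high-magnification observation of the cells and re-read at 7 days.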

[2] = tested on: Mycobacterium tuberculosis; test: Potency index, ratio of isoniazid MIC90 to compound MIC90 for isoniazid/rifampicin/ethambutol-resistant Mycobacterium tuberculosis after 7 days
[3] = tested on: Mycobacterium tuberculosis; test: Potency index, ratio of rifampicin MIC90 to compound MIC90 for isoniazid/rifampicin/ethambutol-resistant Mycobacterium tuberculosis after 7 days
[4] = tested on: Mycobacterium tuberculosis; test: Potency index, ratio of ciprofloxacin MIC90 to compound MIC90 for isoniazid/rifampicin/ethambutol-resistant Mycobacterium tuberculosis after 7 days

Compound | MIC90 [1] | also measured
NNC(=O)c1ccncc1 [ISONIAZID] | > 128 µg/mL | 
CO/N=C1\C(=O)N(CCCN2CCN(c3cc4c(cc3F)c(=O)c(C(=O)OCCCN3C(=O)/C(=N/OC)c5cc(C)ccc53)cn4C3CC3)CC2)c2ccc(C)cc21 | 32 µg/mL (≈ 40.4 µM) | 
CO/N=C1\C(=O)N(CCCN2CCN(c3cc4c(cc3F)c(=O)c(C(=O)O)cn4C3CC3)CC2)c2ccc(C)cc21 | 1 µg/mL (≈ 1.78 µM) | 
Cc1ccc2c(c1)C(=O)C(=O)N2CCCN1CCN(c2cc3c(cc2F)c(=O)c(C(=O)O)cn3C2CC2)CC1 | 0.5 µg/mL (≈ 0.939 µM) | Ratio [2]: >=4 - 256; Ratio [3]: >=4 - 256; Ratio [4]: >=4 - 256
CCO/N=C1\C(=O)N(CCCN2CCN(c3cc4c(cc3F)c(=O)c(C(=O)OCCCN3C(=O)/C(=N/OCC)c5cc(C)ccc53)cn4C3CC3)CC2)c2ccc(C)cc21 | 64 µg/mL (≈ 78.1 µM) | 
CCO/N=C1\C(=O)N(CCCN2CCN(c3cc4c(cc3F)c(=O)c(C(=O)O)cn4C3CC3)CC2)c2ccccc21 | 1 µg/mL (≈ 1.78 µM) | 
Cc1ccc2c(c1)C(=O)C(=O)N2CCCOC(=O)c1cn(C2CC2)c2cc(N3CCN(CCCN4C(=O)C(=O)c5cc(C)ccc54)CC3)c(F)cc2c1=O | 32 µg/mL (≈ 43.6 µM) | 
O=C1C(=O)N(CCCOC(=O)c2cn(C3CC3)c3cc(N4CCN(CCCN5C(=O)C(=O)c6ccccc65)CC4)c(F)cc3c2=O)c2ccccc21 | 32 µg/mL (≈ 45.3 µM) | 
CO[C@H]1/C=C/O[C@@]2(C)Oc3c(C)c(O)c4c(O)c(c(/C=N/N5CCN(C)CC5)c(O)c4c3C2=O)NC(=O)/C(C)=C\C=C\[C@H](C)[C@H](O)[C@@H](C)[C@@H](O)[C@@H](C)[C@H](OC(C)=O)[C@@H]1C [RIFAMPIN] | 32 µg/mL (≈ 38.9 µM) | 
CO/N=C1\C(=O)N(CCCN2CCN(c3cc4c(cc3F)c(=O)c(C(=O)OCCCN3C(=O)/C(=N/OC)c5ccccc53)cn4C3CC3)CC2)c2ccccc21 | 64 µg/mL (≈ 83.8 µM) | 
O=C(O)c1cn(C2CC2)c2cc(N3CCNCC3)c(F)cc2c1=O [CIPROFLOXACIN] | 2 µg/mL (≈ 6.04 µM) | 
CCO/N=C1\C(=O)N(CCCN2CCN(c3cc4c(cc3F)c(=O)c(C(=O)OCCCN3C(=O)/C(=N/OCC)c5ccccc53)cn4C3CC3)CC2)c2ccccc21 | 64 µg/mL (≈ 80.8 µM) | 
CO/N=C1\C(=O)N(CCCN2CCN(c3cc4c(cc3F)c(=O)c(C(=O)O)cn4C3CC3)CC2)c2ccccc21 | 2 µg/mL (≈ 3.65 µM) | 
CCO/N=C1\C(=O)N(CCCN2CCN(c3cc4c(cc3F)c(=O)c(C(=O)O)cn4C3CC3)CC2)c2ccc(C)cc21 | 4 µg/mL (≈ 6.95 µM) | 
O=C1C(=O)N(CCCN2CCN(c3cc4c(cc3F)c(=O)c(C(=O)O)cn4C3CC3)CC2)c2ccccc21 | 0.5 µg/mL (≈ 0.964 µM) | 
